From ChEMBL document CHEMBL2439973, “Discovery of VU0409106: A negative allosteric modulator of mGlu5 with activity in a mouse model of anxiety” (Bioorg Med Chem Lett, 2013) come the findings set out here.

Activity calls are given as the source filed them. The calls are words filed in the database; no cut-off is given here. A value given as a limit tells only on which side of the number the result lay.

Data set [1] concerns the target Sigma non-opioid intracellular receptor 1 (Homo sapiens) (UniProt Q99720). The data set is described as follows: Displacement of [3H]-Haloperidol from sigma1 receptor in human Jurkat cells at 10 uM relative to control. It counts as cell-based. Put shortly:
(§1)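 Tested once at 10 μM in a commercial radioligand binding panel of 68 GPCRs, ion channels, kinases and transporters. Activity is given as displacement of each radioligand relative to control.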

The species named for a further data set is Oryctolagus cuniculus. The data set is described as follows: Displacement of [3H]-alpha,beta-Methylene-ATP from purinergic P2x receptor in rabbit urinary bladder at 10 uM relative to control.
Data set [2] deals with Prostaglandin E2 receptor EP4 subtype (Homo sapiens) (UniProt P35408). In words: Displacement of [3H]-PGE2 from human recombinant prostanoid EP4 receptor expressed in rat Chem-1 cells at 10 uM relative to control. It counts as cell-based.
Chain of Prostaglandin E2 receptor EP4 subtype (Homo sapiens) (P35408 whole entry): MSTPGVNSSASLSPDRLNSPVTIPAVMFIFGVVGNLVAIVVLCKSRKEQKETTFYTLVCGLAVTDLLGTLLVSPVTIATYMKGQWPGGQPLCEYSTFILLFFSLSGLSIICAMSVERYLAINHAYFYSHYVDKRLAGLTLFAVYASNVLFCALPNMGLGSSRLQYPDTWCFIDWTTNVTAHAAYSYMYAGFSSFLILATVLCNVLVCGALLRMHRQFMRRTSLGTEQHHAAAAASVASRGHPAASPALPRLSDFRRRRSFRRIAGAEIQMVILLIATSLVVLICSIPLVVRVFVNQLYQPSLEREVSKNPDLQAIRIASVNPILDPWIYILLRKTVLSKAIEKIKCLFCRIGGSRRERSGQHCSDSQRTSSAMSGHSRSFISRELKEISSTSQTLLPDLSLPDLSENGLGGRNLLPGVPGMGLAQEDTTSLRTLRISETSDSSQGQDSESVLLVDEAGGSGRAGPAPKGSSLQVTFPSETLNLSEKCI
For data set [3], the target named is Muscarinic acetylcholine receptor M2 (Homo sapiens) (UniProt P08172). The data set is described as follows: Displacement of [3H]-N-Methylscopolamine from human recombinant muscarinic M2 receptor expressed in CHO-K1 cells at 10 uM relative to control. It counts as cell-based. An outline of the steps: as §1
Chain of Muscarinic acetylcholine receptor M2 (Homo sapiens) (P08172 whole entry): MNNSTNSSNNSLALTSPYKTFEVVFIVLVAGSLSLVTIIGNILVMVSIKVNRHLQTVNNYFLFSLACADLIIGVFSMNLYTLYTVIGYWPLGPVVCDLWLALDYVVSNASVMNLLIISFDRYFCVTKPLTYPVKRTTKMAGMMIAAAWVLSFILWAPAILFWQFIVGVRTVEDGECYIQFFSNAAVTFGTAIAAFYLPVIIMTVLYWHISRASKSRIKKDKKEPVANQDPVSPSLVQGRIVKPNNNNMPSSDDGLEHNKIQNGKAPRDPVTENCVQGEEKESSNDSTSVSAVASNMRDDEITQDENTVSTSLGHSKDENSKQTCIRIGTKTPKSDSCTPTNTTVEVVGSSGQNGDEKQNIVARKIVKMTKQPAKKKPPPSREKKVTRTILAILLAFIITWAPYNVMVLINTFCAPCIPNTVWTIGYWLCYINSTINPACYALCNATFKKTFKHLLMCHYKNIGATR
(In general: Displacement assays read how much labelled ligand stays bound in the presence of the test substance.)

For data set [4], the target named is Glutamate NMDA receptor (Rattus norvegicus) (UniProt P35439+Q00959+Q00960+Q00961+Q62645+Q8VHN2+Q9R1M7). The data set is described as follows: Displacement of [3H]-MDL 105,519 from NMDA receptor glycine binding site in rat cerebral cortex at 10 uM relative to control. In kind it is tissue-based. An outline of the steps: as §1
Data set [5] deals with Endothelin receptor type B (Homo sapiens) (UniProt P24530). In words: Displacement of [125I]-Endothelin-1 from human recombinant ETB receptor expressed in CHO-K1 cells at 10 uM relative to control. In kind it is cell-based. Put shortly:
as §1

Another data set relates to CHO-K1. In words: Displacement of [3H]-Spiperone from human recombinant dopamine D4.2 receptor expressed in CHO-K1 cells at 10 uM relative to control. It counts as cell-based.
In data set [6] the target is B2 bradykinin receptor (Homo sapiens) (UniProt P30411). In words: Displacement of [3H]-Bradykinin from human recombinant bradykinin B2 receptor expressed in rat Chem-1 cells at 10 uM relative to control. It counts as cell-based. Put shortly: as §1
Chain of B2 bradykinin receptor (Homo sapiens) (P30411 whole entry): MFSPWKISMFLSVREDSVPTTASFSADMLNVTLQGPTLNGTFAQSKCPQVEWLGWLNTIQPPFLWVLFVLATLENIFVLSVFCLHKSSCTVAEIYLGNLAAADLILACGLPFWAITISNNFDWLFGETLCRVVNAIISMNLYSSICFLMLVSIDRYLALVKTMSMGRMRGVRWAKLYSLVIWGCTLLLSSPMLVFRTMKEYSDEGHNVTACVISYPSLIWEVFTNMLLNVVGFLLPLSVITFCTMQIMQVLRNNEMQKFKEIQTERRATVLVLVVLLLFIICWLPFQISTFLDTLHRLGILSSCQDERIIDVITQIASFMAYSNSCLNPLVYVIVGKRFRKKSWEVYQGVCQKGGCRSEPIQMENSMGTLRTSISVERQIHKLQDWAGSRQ
For data set [7], the target named is Adenosine receptor A1 (Homo sapiens) (UniProt P30542). In words: Displacement of [3H]-DPCPX from human recombinant adenosine A1 receptor expressed in CHO cells at 10 uM relative to control. In kind it is cell-based. An outline of the steps:
as §1

Data set [8] addresses Adenosine receptor A3 (Homo sapiens) (UniProt P0DMS8). In words: Displacement of [125I]-AB-MECA from human recombinant adenosine A3 receptor expressed in CHO-K1 cells at 10 uM relative to control. In kind it is cell-based. Put shortly: as §1
The target in data set [9] is Metabotropic glutamate receptor 7 (Rattus norvegicus) (UniProt P35400). In words: Allosteric modulation of rat mGlu7 receptor expressed in HEK293 cells coexpressing G protein-activated inward rectifier potassium channel assessed as effect on L-AP4-induced thallium flux at 10 uM. In kind it is cell-based.
Chain of Metabotropic glutamate receptor 7 (Rattus norvegicus) (P35400 whole entry): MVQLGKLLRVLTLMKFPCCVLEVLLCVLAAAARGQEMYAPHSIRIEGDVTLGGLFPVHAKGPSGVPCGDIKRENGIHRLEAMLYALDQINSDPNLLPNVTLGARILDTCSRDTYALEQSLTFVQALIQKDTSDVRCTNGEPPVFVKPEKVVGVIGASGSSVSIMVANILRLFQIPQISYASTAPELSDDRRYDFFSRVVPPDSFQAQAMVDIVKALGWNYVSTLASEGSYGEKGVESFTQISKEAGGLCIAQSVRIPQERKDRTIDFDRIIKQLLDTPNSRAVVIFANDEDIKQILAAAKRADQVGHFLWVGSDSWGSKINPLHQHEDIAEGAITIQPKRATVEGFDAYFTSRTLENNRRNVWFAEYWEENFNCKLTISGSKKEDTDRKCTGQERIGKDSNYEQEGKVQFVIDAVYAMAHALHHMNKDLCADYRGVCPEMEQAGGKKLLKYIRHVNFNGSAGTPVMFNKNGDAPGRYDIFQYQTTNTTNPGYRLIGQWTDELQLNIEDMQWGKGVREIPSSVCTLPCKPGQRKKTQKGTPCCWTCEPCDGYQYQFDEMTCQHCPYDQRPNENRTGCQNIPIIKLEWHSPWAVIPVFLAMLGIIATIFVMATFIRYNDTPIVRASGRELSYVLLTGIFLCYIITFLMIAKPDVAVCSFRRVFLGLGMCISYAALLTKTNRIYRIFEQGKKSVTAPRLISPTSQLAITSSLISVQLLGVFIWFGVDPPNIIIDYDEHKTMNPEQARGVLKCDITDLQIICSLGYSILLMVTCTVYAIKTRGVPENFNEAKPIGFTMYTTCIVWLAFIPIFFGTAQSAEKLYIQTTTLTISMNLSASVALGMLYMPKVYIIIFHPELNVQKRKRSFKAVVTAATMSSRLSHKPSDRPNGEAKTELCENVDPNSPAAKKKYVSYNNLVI
For data set [10], the target named is Metabotropic glutamate receptor 6 (Rattus norvegicus) (UniProt P35349). The data set is described as follows: Allosteric modulation of rat mGlu6 receptor expressed in HEK293 cells coexpressing G protein-activated inward rectifier potassium channel assessed as effect on glutamate-induced thallium flux at 10 uM. In kind it is cell-based.
Chain of Metabotropic glutamate receptor 6 (Rattus norvegicus) (P35349 whole entry): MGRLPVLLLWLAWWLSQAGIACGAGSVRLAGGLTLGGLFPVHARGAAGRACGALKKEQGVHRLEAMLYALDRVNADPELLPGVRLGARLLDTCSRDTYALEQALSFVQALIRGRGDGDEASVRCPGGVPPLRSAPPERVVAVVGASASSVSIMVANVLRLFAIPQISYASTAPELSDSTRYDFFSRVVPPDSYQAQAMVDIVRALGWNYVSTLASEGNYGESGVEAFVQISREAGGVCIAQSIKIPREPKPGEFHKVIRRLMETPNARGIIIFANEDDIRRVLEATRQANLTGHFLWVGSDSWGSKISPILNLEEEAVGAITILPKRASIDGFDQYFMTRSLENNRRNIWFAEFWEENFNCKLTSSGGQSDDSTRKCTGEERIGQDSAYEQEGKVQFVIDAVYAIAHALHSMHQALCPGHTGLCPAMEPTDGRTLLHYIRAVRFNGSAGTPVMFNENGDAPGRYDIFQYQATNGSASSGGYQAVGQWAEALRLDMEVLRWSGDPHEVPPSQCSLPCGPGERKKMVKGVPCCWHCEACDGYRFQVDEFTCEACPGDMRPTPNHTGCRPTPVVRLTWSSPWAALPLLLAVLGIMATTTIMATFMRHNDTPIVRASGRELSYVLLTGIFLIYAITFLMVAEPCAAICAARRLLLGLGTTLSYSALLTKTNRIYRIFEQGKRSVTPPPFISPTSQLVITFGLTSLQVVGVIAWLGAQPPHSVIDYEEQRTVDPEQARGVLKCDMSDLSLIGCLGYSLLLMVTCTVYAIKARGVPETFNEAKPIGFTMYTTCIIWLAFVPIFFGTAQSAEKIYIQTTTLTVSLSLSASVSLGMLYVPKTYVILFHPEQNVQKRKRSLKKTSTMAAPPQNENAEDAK
In data set [11] the target is Metabotropic glutamate receptor 1 (Rattus norvegicus) (UniProt P23385). In words: Allosteric modulation of rat mGlu1 receptor expressed in HEK293 cells assessed as effect on glutamate-induced calcium mobilization at 10 uM. In kind it is functional, cell-based.
Chain of Metabotropic glutamate receptor 1 (Rattus norvegicus) (P23385 19-1199 limits assumed): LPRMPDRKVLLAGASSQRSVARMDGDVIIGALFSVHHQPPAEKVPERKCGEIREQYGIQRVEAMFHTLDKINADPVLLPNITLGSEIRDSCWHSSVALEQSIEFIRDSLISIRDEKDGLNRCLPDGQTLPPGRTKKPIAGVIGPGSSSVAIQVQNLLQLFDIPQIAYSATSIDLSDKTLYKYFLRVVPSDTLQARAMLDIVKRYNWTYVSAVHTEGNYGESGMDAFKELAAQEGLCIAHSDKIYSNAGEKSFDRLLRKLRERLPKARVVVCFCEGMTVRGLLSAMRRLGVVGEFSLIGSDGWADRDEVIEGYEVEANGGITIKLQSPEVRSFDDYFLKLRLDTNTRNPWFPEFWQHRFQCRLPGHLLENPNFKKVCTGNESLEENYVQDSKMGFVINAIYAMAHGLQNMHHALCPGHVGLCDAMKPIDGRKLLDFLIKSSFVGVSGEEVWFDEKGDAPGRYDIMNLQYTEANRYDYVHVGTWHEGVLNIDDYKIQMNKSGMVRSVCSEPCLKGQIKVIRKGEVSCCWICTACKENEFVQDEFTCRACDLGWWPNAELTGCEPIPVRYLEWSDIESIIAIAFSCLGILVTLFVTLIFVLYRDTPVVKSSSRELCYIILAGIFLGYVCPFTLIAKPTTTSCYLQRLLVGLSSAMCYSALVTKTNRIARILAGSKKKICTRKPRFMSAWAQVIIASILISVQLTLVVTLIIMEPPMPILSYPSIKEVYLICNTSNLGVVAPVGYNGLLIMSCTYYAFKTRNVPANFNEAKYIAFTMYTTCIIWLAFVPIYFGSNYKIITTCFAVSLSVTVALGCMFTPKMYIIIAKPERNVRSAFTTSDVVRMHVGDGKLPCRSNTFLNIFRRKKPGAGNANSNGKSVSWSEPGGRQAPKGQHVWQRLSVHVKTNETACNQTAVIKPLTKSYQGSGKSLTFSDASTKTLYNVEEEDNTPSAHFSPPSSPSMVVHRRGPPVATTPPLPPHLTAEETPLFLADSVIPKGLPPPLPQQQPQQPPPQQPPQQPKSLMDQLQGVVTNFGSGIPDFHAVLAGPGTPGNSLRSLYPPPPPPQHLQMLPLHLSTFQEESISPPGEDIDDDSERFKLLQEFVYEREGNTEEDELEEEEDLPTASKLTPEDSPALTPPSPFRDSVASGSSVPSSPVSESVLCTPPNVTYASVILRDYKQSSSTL
The test system of another data set is Brain. In words: AUC in CD-1 mouse brain at 10 mg/kg, ip by LC-MS/MS analysis. The conditions noted are these: in vivo. In kind it is ADME, organism-based. Set-up: dose 10 mg/kg, route intraperitoneal.
Data set [12] is described as follows: Cmax in CD-1 mouse brain at 10 mg/kg, ip by LC-MS/MS analysis. In kind it is ADME, organism-based. Set-up: dose 10 mg/kg, route intraperitoneal.
In the next data set the test system is Plasma. The data set is described as follows: Tmax in CD-1 mouse plasma at 10 mg/kg, ip by LC-MS/MS analysis. The arrangement: dose 10 mg/kg, route intraperitoneal. The conditions noted are these: in vivo. It counts as ADME, organism-based.

Chain of Sigma non-opioid intracellular receptor 1 (Homo sapiens) (Q99720 whole entry): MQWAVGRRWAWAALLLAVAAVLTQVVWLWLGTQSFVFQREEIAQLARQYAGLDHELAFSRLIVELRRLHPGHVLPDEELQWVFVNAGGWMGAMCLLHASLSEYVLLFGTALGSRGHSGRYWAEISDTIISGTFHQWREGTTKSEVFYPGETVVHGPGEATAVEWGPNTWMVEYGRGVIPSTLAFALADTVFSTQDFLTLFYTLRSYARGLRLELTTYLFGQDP
Chain of Endothelin receptor type B (Homo sapiens) (P24530 whole entry): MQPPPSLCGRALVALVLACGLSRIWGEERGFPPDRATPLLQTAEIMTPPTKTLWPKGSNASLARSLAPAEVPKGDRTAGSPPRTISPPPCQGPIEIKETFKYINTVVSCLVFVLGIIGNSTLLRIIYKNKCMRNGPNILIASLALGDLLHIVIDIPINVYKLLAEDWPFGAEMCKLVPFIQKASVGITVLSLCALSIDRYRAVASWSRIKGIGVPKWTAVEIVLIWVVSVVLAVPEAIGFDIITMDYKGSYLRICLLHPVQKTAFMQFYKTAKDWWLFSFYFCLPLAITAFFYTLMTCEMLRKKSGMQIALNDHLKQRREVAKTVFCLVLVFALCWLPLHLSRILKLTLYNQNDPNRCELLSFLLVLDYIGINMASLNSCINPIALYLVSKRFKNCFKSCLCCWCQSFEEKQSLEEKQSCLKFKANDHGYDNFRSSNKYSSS

For orientation: inhibition means the relative decrease from the control value, in per cent. The term Cmax denotes the highest concentration seen after dosing. As a reminder, the Tmax is the time from dosing to the highest level. On to `Cc1csc(NC(=O)c2cc(F)cc(Oc3cncnc3)c2)n1`, for which the inhibition (in data set [1]; in the data set filed under Oryctolagus cuniculus; in data set [2]; in [3]; in [4]; in data set [5]) was more than 35% each time. Also, the inhibition (with CHO-K1; in data set [6]; in [7]; in [8]) was more than 35% in each case. The result in data set [9], in [10] and in data set [11] was inactive. Besides, in the data set with Brain, the AUC stood at 696 ng·h/g. In data set [12], this compound displayed a maximum concentration (Cmax) of 1350 ng/g. In addition, the time to peak (Tmax) in the data set on Plasma is 15 min.
